# Compound activity deposited in PubChem BioAssay by several laboratories.
# This is a sample that favours compounds with a hit; in the whole collection about 2.4% have one here.
# aDG glyco up – activators of alpha-DG glycosylation, primary screen, uHTS, Pro5-aDG cells, AlphaScreen; alpha-DG glycosylation AlphaScreen (IIH6); 0% Pro5, 100% B10-LARGE cell signal; activation, % at 10 µM; hit rate 0.22% among 360,000;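 active = activation of at least 8% versus controls, or a plate z-score of at least 8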;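 note: Pro5 are CHO cells carrying HIG-tagged alpha-DG that lacks glycosylation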
# TAG inh – inhibitors of triacylglycerol accumulation, primary screen, cell-based, uHTS, fluorescence, H9c2; hit rate 0.66% among 230,000; H9c2 cells, Nile Red lipid (TAG) fluorescence; cells loaded with 200 µM oleic acid; inhibition, % at 12.5 µM;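 active = pattern-corrected inhibition of lipid staining of at least 50% with the nuclear-stain viability signal not falling by more than 50%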;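 note: 0% = DMSO wells and 100% = triacsin C control wells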
# TbMetRS inhib – T. brucei MetRS inhibitors, primary screen, biochemical, luminescence | methionyl-tRNA synthetase (Trypanosoma brucei brucei) | purified T. brucei MetRS, ATP depletion, Kinase-Glo luminescence | inhibition, % at 11.9 µM | hit rate 0.4% among 360,000;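 active = inhibition above a per-plate cutoff of the control wells' mean inhibition plus 3 SD, cut at about 5.5% in these data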;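 note: 0% = DMSO wells median and 100% = median of wells with control inhibitor compound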
#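 Material – parasite MetRS enzyme · Medium – HEPES-MgCl2-KCl buffer plus DTT, spermine, BSA, pyrophosphatase · Reagent – ATP, methionine and E. coli bulk tRNA substrates · Times – 15 min enzyme-compound preincubation, 2 h reaction, 10 min detection, 25 °C · Measured by – luminescence of leftover ATP · Evaluation – percent inhibition relative to median high and low control wells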
# NTR1 agonist – agonists of human NTR1, primary screen, imaging, U2OS cells, beta-arrestin-GFP, high content; activation, % at 20 µM; Neurotensin receptor type 1 (Homo sapiens), P30989; NTR1-U2OS beta-arrestin-GFP spot imaging, agonist mode; hit rate 0.17% among 330,000;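 active = activation at or above 40% of the spot to cytoplasm intensity ratio, with at least 20 cells analyzed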;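 note: 0% = DMSO without peptide and 100% = 100 nM NTR1 peptide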
# Target sequence (P30989 whole entry, looked up): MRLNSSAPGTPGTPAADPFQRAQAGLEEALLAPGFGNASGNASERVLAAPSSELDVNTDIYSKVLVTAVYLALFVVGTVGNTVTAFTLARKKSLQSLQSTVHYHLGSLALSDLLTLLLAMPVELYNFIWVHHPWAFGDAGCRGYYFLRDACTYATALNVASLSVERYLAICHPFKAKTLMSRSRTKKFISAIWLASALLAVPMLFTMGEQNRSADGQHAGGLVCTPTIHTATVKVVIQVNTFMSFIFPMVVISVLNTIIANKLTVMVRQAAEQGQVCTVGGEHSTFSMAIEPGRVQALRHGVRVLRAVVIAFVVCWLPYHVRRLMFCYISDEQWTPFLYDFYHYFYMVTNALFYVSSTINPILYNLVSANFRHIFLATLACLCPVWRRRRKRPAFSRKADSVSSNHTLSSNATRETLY
# MC4R antagonist – MC4R antagonists of cAMP signaling, primary screen, cell-based, TR-FRET, antagonist arm of biased-ligand search; MC4R-expressing cells, MTII-stimulated cAMP, LANCE TR-FRET; inhibition, % at 6.5 µM; hit rate 0.48% among 360,000; AID 540295, 2011;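 active = inhibition above its plate's cutoff, the mean of tested wells on that plate plus 3 SD, cut at about 29% in these data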;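 note: 0% = Melanotan II alone and 100% = Melanotan II plus saturating MCL0020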
#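 Test system: U2OS cells stably expressing human melanocortin 4 receptor (MC4R); also added: Melanotan II challenge; compound: 6.5 µM single dose; timing: 30-min compound preincubation, 1-h Melanotan II challenge, 1-h detection, room temperature; signal: Eu-cAMP/anti-cAMP TR-FRET, emission 671 nm; repeats: one well per compound, no replicates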
# MC4R ag barr – MC4R agonists recruiting beta-arrestin, primary screen, cell-based, luminescence, agonist arm of biased-ligand search | U2OS MC4R beta-arrestin complementation; percent of melanotan II response, DMSO zero | AID 540308, 2011 | hit rate 0.98% among 360,000 | activation, % at 8.9 µM | Melanocortin receptor 4 (Homo sapiens), P32245;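 active = activation above a per-plate cutoff, the mean activation of sample wells on that plate plus 3 SD, cut at about 8% in these data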
# H9c2 TAG conf – triacylglycerol accumulation inhibitors, retest, confirmation, cell-based, single concentration, Nile Red fluorescence, H9c2 | hit rate 71% among 990 | shares compounds with TAG inh | inhibition, % at 12.5 µM | AID 651629, 2012 | H9c2 lipid accumulation; cells loaded with 200 µM oleic acid;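 active = mean inhibition across replicates of 40% or more; inactive = mean inhibition below 40%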;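 note: plate controls were DMSO only wells for no effect and Triacsin C treated wells for full effect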
# Starred values were filed as active, the others as inactive; x = no result shown.
SMILES,aDG glyco up,TAG inh,TbMetRS inhib,NTR1 agonist,MC4R antagonist,MC4R ag barr,H9c2 TAG conf
COc1ccc(Cn2cc(CN3CCc4onc(-c5ccc(Br)cc5)c4C3=O)nn2)cc1,0.1,x,0.2,x,x,x,x
COC(=O)[C@@]12C[C@@H](CC(=O)NCCCCc3ccccc3)C(=O)N(Cc3ccc4c(c3)OCO4)C1=CCC(C)(C)C2,0.2,x,-0.3,x,x,x,x
Cc1ccc(O)c(NC(=S)NC(=O)c2ccc(-c3ccc(Cl)cc3)o2)c1,-0.3,10.6,-0.6,21.2,1.2,-1.4,x
Nc1ncnc2c1ncn2[C@@H]1O[C@H](CNCc2cn(CC(=O)NC3CC3)c3ccccc23)[C@@H](O)[C@H]1O,-0.2,76.1*,-2.2,0.8,6.8,-0.5,4.6
CN(C)c1ncnc2c1ncn2C1OC(CO)C(O)C1O (configuration not stated),-0.4,75.3*,-0.6,2.0,10.1,0.5,46.5*
COC(=O)c1cc(NC(=O)c2c(Cl)nc3sccn23)cc(C(=O)OC)c1,0.0,69.7*,-0.3,4.7,3.3,2.2,87.0*
C=CCOc1cccn2c(N(C)C(=O)c3ccccc3F)c(CC)nc12,-0.1,-1.8,-0.1,x,1.3,-0.9,x
COc1ccc(NC(=O)C2(C)Cc3c(-c4cccc(NC(C)=O)c4)ccnc3O2)cn1 (configuration not stated),-0.2,58.0*,-0.2,x,-7.7,-0.1,52.5*
CC1(C(=O)NC2CCCCC2)CCC(=O)N1CCOc1ccccc1 (configuration not stated),1.6,x,-1.3,x,x,x,x
Cc1cccc(N2C(=O)CC(SC(=Nc3ccccc3)Nc3ccccc3)C2=O)c1 (configuration not stated),0.8,-8.9,-0.6,8.0,7.4,2.8,x
CCn1c2c(c(=N)c3c1CCC3)CCCC2,-0.2,-7.4,-0.6,1.2,-1.6,-2.0,x
CCC(c1nnnn1-c1ccc2c(c1)OCCO2)N1CCN(c2ccc(C)cc2)CC1 (configuration not stated),1.1,x,-0.9,x,x,x,x
CCOc1cc(CNc2ccc3c(c2)OCCO3)cc(Br)c1OCC,-0.6,52.8*,0.2,1.3,-25.2,-0.9,53.4*
O=C(COc1ccc(Br)cc1CNC1CCCCC1)NCCc1ccccc1,0.5,58.8*,-0.5,12.4,9.3,6.1,39.2
COc1ccc(CNC(=O)OCCN2CCN(S(=O)(=O)c3ccc(C)cc3)CCC2=O)cc1,-0.1,71.9*,-0.7,-3.4,4.0,1.2,1.4
O=C(CSc1cccc2cccnc12)Nc1ccccc1F,0.1,73.0*,-1.2,0.8,-1.6,0.2,-0.9
C/C(=N\Nc1nc2ccccc2s1)c1cccs1,-0.8,x,-0.4,4.4,5.2,0.9,x
C[C@H](O)[C@@H]1CN2CCc3c([nH]c4ccc(-c5ccc6c(c5)OCO6)cc34)[C@@H]2C[C@@H]1N(C)C(=O)Nc1ccc(F)cc1,-0.3,81.7*,0.1,x,-8.4,-0.5,68.8*
COc1ccc(NC(=O)C2(C)Cc3c(-c4cccc(C(N)=O)c4)ccnc3O2)cc1 (configuration not stated),-0.3,60.8*,-0.2,x,-22.8,-2.2,53.1*
Cc1ccc(NC(=O)c2cc3ccccc3oc2=O)cc1S(=O)(=O)N(C)C,0.0,x,0.1,-1.1,12.1,0.6,x
CCCOC(=O)c1ccc(NC(=O)CCOc2ccccc2)cc1,0.4,64.8*,-0.2,0.4,3.3,4.0,60.8*
O=C(c1cc(-c2ccncc2)nc2c(Cl)cccc12)N1CCN(c2ccccc2F)CC1,-0.3,55.6*,-0.4,8.6,-21.6,-4.4,69.0*
Cc1cccc(-c2ccc3[nH]c4c(c3c2)CCN2C[C@@H]([C@H](C)OC(=O)Nc3ccccc3C)[C@@H](N(C)C(=O)Nc3ccccc3C)C[C@@H]42)c1,1.5,54.4*,-1.1,x,7.6,0.5,66.4*
O=C(CCc1ccc(O)cc1)c1c(O)cc(O)cc1O,0.2,-0.5,0.0,-1.0,6.8,1.1,x
COc1ccc(OC)c(/C=C/C(=O)OCC(=O)c2c(N)n(C)c(=O)n(C)c2=O)c1,0.0,55.7*,0.5,0.3,-3.6,-2.9,-7.5
SMILES,aDG glyco up,TAG inh,TbMetRS inhib,NTR1 agonist,MC4R antagonist,MC4R ag barr,H9c2 TAG conf
C=CCn1cnc2c(c1=O)c1nc3ccccc3nc1n2/N=C/c1cc(OC)c(OC)c(OC)c1,-0.5,78.6*,-0.3,9.6,0.1,0.4,37.5
COc1ccc(NC(=O)c2nc(C)c(C3(C)CC(c4ccccc4)=NO3)s2)cc1 (configuration not stated),0.0,76.5*,-0.2,-3.7,-7.1,-0.6,93.6*
Brc1ccc(C2=Nn3c(nnc3-c3n[nH]c4c3CCC4)SC2)cc1,-0.6,81.2*,-0.5,5.0,-19.1,-1.4,84.6*
O=C1[C@@H]2Cc3c([nH]c4ccccc34)C(c3ccccc3)N2C(=O)CN1C1CCN(Cc2ccccc2)CC1 (some centres not stated),1.5,x,-0.9,4.3,-6.2,3.3,x
COc1ccc(CC(=O)Nc2ccc(-c3ccc4nnc(C)n4n3)cc2)cc1OC,0.0,57.8*,0.1,1.4,6.6,-2.4,71.5*
COC(=O)[C@]12CCCCC=C1N(CCc1ccc(OC)c(OC)c1)C(=O)[C@H](CC(=O)NCc1cccs1)C2,0.0,x,0.0,x,x,x,x
Cc1csc(NC(=O)CSc2nc3sc(C)c(C)c3c(=O)[nH]2)n1,0.0,-13.4,-1.2,3.0,-1.2,4.0,x
COc1ccc(S(=O)(=O)N2c3cc(Cl)ccc3Oc3nc4ccccc4nc32)cc1,-0.4,52.0*,-1.5,-0.2,-17.8,-1.2,28.5
Cc1cc2c(cc1S(=O)(=O)N1CCN(c3cccc(C(F)(F)F)c3)CC1)OCC(=O)N2,1.1,x,-0.3,9.1,6.0,7.6,x
CCO[C@@H]1OC(C(=O)N2CCN(Cc3ccccc3)CC2)=C[C@H](c2ccc(C(F)(F)F)cc2)[C@H]1CCCO,0.0,52.7*,-0.6,3.3,2.5,1.9,51.5*
COc1ccc(CN2C(=O)C(CC(=O)NCc3cccc4ccccc34)CC(C(=O)N(C(C)C)C(C)C)=C2C)cc1 (configuration not stated),0.2,x,-0.2,x,x,x,x
CC(=O)C(=Cc1cccc(C#N)c1)C(=O)c1ccccc1,-0.2,x,-1.7,x,x,x,x
